This note sets out measurements from ChEMBL document CHEMBL2384957, “Synthesis and antimicrobical evaluation of a novel class of 1,3,4-thiadiazole: derivatives bearing 1,2,4-triazolo[1,5-a]pyrimidine moiety” (2013).

≈ marks a conversion by molar mass, not a printed value.

Type in all cases: functional
Experiment [1] is described as follows: Antifungal activity against Gibberella saubinettii assessed as inhibition of mycelia elongation rate at 50 ppm after 48 hrs relative to control. The note with it: Fusarium graminearum. Summed up:
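Poisoned-agar mycelial growth test: sample dissolved in DMF at 500 mg/L, 1 mL mixed into 9 mL thawed potato glucose agar at 50 °C and poured into plates. A 4 mm mycelium disk was placed on each plate, inverted, incubated 28 °C for 48 h. Mycelial elongation radius (mm) measured against a sample-free medium blank; three replicates.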

The next experiment has as its system Cercospora beticola. Nature of the experiment: Antifungal activity against Cercospora beticola assessed as inhibition of mycelia elongation rate at 50 ppm after 48 hrs relative to control. The method, boiled down: (§1)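 This was a mycelial growth assay on potato glucose agar. Samples were dissolved in DMF at 500 mg/L (stock), and 1 part solution was mixed with 9 parts thawed medium at 50 °C before plating. Solidified plates were inoculated with a 4 mm mycelium disk, inverted and incubated at 28 °C for 48 h. Medium without sample served as blank. Mycelial elongation radius was measured, in triplicate.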

In the next experiment the test system is Escherichia coli. Description: Antibacterial activity against Escherichia coli ATCC 35218 assessed as growth inhibition after 24 hrs by two-fold serial dilution method. The note with it: ATCC 35218, 24 h. The method, boiled down: (§2)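 MICs were determined by two-fold serial dilution in nutrient broth, following CLSI. The inoculum came from 24 h bacterial cultures on nutrient agar at 37 ± 1 °C and was adjusted in sterile saline to 1×10⁴–10⁵ CFU/mL. Tubes were incubated at 37 ± 1 °C. MIC was read visually after 24 h, with kanamycin as the reference standard.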

The test system of another experiment is Staphylococcus aureus. Description: Antibacterial activity against Staphylococcus aureus ATCC 6538 assessed as growth inhibition after 24 hrs by two-fold serial dilution method. The note with it: ATCC 6538, 24 h. Summed up: as §2
A further experiment concerns Bacillus spizizenii. Nature of the experiment: Antibacterial activity against Bacillus subtilis ATCC 6633 assessed as growth inhibition after 24 hrs by two-fold serial dilution method. The note with it: ATCC 6633, 24 h. Summed up:
as §2

The subject of a further experiment is Fusarium oxysporum. Nature of the experiment: Antifungal activity against Fusarium oxysporum assessed as inhibition of mycelia elongation rate at 50 ppm after 48 hrs relative to control. Summed up:
as §1

The nature of experiment [2]: Antifungal activity against Physalospora pyricola assessed as inhibition of mycelia elongation rate at 50 ppm after 48 hrs relative to control. The note with it: Botryosphaeria berengeriana. The method, boiled down:
as §1

In another experiment the test system is Rhizoctonia solani. Nature of the experiment: Antifungal activity against Rhizoctonia solani assessed as inhibition of mycelia elongation rate at 50 ppm after 48 hrs relative to control. The method, boiled down: as §1
The subject of a further experiment is Pseudomonas fluorescens. Nature of the experiment: Antibacterial activity against Pseudomonas fluorescens ATCC 13525 assessed as growth inhibition after 24 hrs by two-fold serial dilution method. The note with it: ATCC 13525, 24 h. Summed up:
as §2

`Cc1cc(C)n2nc(SCc3nnc(SCc4cccc([N+](=O)[O-])c4)s3)nc2n1`: the inhibition in experiment [1] worked out at 64%; in experiment [2], 63%. Moreover, the inhibition at 50 ppm was 70% in the experiment on Cercospora beticola, 28% in the experiment on Fusarium oxysporum and 64% in the experiment on Rhizoctonia solani. The minimum inhibitory concentration (MIC) with Escherichia coli, with Staphylococcus aureus, in the experiment with Bacillus spizizenii and in the experiment on Pseudomonas fluorescens was 25 µg/mL (≈ 56.1 µM) each time.

Regarding `Cc1cccc(CSc2nnc(CSc3nc4nc(C)cc(C)n4n3)s2)c1`, the inhibition was determined as 45% in experiment [1] and 72% in experiment [2]. The inhibition at 50 ppm amounted to 43% in the experiment with Cercospora beticola, 55% with Fusarium oxysporum and 54% with Rhizoctonia solani. Moreover, the MIC is 12.5 µg/mL (≈ 30.2 µM) in the experiment on Escherichia coli, > 100 µg/mL in the experiment on Staphylococcus aureus, > 100 µg/mL in the experiment with Bacillus spizizenii and 50 µg/mL (≈ 121 µM) in the experiment with Pseudomonas fluorescens.

For the molecule `OCC1=C[C@H](N[C@H]2C[C@H](CO)[C@@H](O[C@@H]3O[C@H](CO)[C@@H](O)[C@H](O)[C@H]3O)[C@H](O)[C@H]2O)[C@H](O)[C@@H](O)[C@@H]1O` [VALIDAMYCIN], the inhibition in experiment [1] was determined as 37%; in experiment [2], 47%. Further, the inhibition at 50 ppm in the experiment on Cercospora beticola amounted to 42%; with Fusarium oxysporum, 35%; with Rhizoctonia solani, 75%.

Regarding `Cc1cc(C)n2nc(SCc3nnc(SCc4ccccc4C)s3)nc2n1`, the inhibition in experiment [1] worked out at 48%; in experiment [2], 73%. Moreover, the inhibition at 50 ppm in the experiment on Cercospora beticola turned out to be 36%; in the experiment on Fusarium oxysporum, 50%; in the experiment on Rhizoctonia solani, 55%. Besides, the minimum inhibitory concentration (MIC) in the experiment with Escherichia coli was 12.5 µg/mL (≈ 30.2 µM); in the experiment with Staphylococcus aureus, > 100 µg/mL; in the experiment on Bacillus spizizenii it was > 100 µg/mL; with Pseudomonas fluorescens it was 25 µg/mL (≈ 60.3 µM).

On to `Cc1cc(C)n2nc(SCc3nnc(SCc4cccc(F)c4)s3)nc2n1`, for which the inhibition came out at 17% in [1] and 71% in [2]. Also, the inhibition at 50 ppm in the experiment with Cercospora beticola is 41%; in the experiment with Fusarium oxysporum, 45%; in the experiment on Rhizoctonia solani, 60%. The minimum inhibitory concentration (MIC) is 12.5 µg/mL (≈ 29.9 µM) with Escherichia coli, > 100 µg/mL with Staphylococcus aureus, > 100 µg/mL in the experiment on Bacillus spizizenii and 50 µg/mL (≈ 119 µM) in the experiment on Pseudomonas fluorescens.

For `Cc1cc(C)n2nc(SCc3nnc(SCc4ccc(F)cc4F)s3)nc2n1`, the inhibition in experiment [1] was 64%; in experiment [2], 86%. The results for the inhibition at 50 ppm with Cercospora beticola, with Fusarium oxysporum and with Rhizoctonia solani were 64%, 56% and 79%, respectively. The minimum inhibitory concentration (MIC) amounted to 3.13 µg/mL (≈ 7.17 µM) in the experiment on Escherichia coli, 25 µg/mL (≈ 57.3 µM) in the experiment on Staphylococcus aureus, 25 µg/mL (≈ 57.3 µM) in the experiment on Bacillus spizizenii and 12.5 µg/mL (≈ 28.6 µM) in the experiment on Pseudomonas fluorescens.

As to `NC[C@H]1O[C@H](O[C@H]2[C@H](O)[C@@H](O[C@H]3O[C@H](CO)[C@@H](O)[C@H](N)[C@H]3O)[C@H](N)C[C@@H]2N)[C@H](O)[C@@H](O)[C@@H]1O` [KANAMYCIN], the MIC in the experiment with Escherichia coli was found to be 1.56 µg/mL (≈ 3.22 µM); in the experiment with Staphylococcus aureus, 3.13 µg/mL (≈ 6.46 µM); in the experiment with Bacillus spizizenii, 0.78 µg/mL (≈ 1.61 µM); with Pseudomonas fluorescens, 3.13 µg/mL (≈ 6.46 µM).

`C=Cc1ccc(CSc2nnc(CSc3nc4nc(C)cc(C)n4n3)s2)cc1`: the inhibition in [1] amounted to 78%; in [2], 72%. For the same molecule, the inhibition at 50 ppm with Cercospora beticola was 54%; in the experiment with Fusarium oxysporum, 42%; in the experiment with Rhizoctonia solani it was 50%. Also, the MIC in the experiment with Escherichia coli is 12.5 µg/mL (≈ 29.3 µM); in the experiment on Staphylococcus aureus it was 12.5 µg/mL (≈ 29.3 µM); with Bacillus spizizenii, 50 µg/mL (≈ 117 µM); in the experiment on Pseudomonas fluorescens, 100 µg/mL (≈ 234 µM).

For `CC(C)(C)C(=O)C(Oc1ccc(Cl)cc1)n1cncn1` (stereo not drawn) [TRIADIMEFON], the figures for the inhibition in [1] and in experiment [2] were 81% and 55%, respectively. Further, the inhibition at 50 ppm in the experiment with Cercospora beticola was 35%; in the experiment with Fusarium oxysporum, 37%; in the experiment on Rhizoctonia solani, 40%.

`COC(=O)Nc1nc2ccccc2[nH]1` [CARBENDAZIM]: the results for the inhibition in experiment [1] and in experiment [2] were 75% and 74%, respectively. Also, the figures for the inhibition at 50 ppm in the experiment on Cercospora beticola, in the experiment with Fusarium oxysporum and in the experiment on Rhizoctonia solani were 66%, 48% and 62%, respectively.
